# Source: PubChem (several laboratories)
# HUVEC inhibit: inhibitors of HUVEC proliferation, primary screen, cell-based, 384-well; CellTiter-Glo luminescence, 72 h; active compounds read low; viability, % at 10 µM (by protocol); hit rate 1.1% among 86,000; AID 648, 2007;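 active means viability at or below 30%; inactive means viability above 30%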;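 further: 100% = median luminescence of DMSO-only cell control wells on each plate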
# PTK2B oligo ant: antagonists of Pyk2 self-association, primary screen, Q293 cells, FERM NanoBiT luminescence, HTS; Protein-tyrosine kinase 2-beta (Homo sapiens), Q14289; AID 1347419, 2020; hit rate 0.83% among 99,000; active compounds read low; z-score (the deposit names both 25 µM and 10 µM);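 active means Z-score of -3 or lower, scaled per plate to the spread of control and sample wells; inactive means z-score above -3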;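 further: negative z-score means lost luminescence so less FERM oligomerization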
# Target sequence (Q14289 whole entry, looked up): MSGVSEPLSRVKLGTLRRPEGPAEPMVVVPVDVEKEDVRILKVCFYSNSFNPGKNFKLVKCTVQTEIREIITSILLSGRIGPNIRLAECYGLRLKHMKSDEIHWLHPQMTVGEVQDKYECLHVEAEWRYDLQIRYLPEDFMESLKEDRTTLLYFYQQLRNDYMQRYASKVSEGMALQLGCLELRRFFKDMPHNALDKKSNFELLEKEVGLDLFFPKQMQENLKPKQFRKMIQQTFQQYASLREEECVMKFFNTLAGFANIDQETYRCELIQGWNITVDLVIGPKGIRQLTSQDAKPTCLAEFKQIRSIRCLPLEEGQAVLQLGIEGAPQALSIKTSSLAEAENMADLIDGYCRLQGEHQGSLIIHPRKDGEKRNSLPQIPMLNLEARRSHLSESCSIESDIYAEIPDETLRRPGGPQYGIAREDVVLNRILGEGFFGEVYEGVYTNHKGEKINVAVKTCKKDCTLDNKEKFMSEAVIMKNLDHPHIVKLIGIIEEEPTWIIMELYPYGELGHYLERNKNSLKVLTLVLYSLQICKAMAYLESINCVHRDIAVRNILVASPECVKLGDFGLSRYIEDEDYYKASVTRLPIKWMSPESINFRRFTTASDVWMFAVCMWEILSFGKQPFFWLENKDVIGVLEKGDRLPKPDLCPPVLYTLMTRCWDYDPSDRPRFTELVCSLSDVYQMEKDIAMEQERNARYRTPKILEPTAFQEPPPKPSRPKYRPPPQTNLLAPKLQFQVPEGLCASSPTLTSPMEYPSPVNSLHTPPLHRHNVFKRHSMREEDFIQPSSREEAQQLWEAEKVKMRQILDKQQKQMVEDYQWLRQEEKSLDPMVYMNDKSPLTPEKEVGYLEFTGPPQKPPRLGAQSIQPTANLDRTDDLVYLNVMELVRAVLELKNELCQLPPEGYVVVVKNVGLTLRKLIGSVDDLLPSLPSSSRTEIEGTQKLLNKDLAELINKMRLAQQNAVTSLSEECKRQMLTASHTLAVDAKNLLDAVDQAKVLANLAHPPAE
# Fibroblast inh: antiproliferative effect on LL 47 fibroblasts – human, LL 47 cells, CellTiter-Glo luminescence, primary screen; LL 47 human lung fibroblast viability, ATP luminescence; active compounds read low; viability, % at 10 µM; hit rate 1.1% among 85,000;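 active means viability at or below 50% in the single dose screen; inactive means viability above 50%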;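 further: compound exposure lasted 72 h before the ATP readout; 100% = median luminescence of untreated cell-only wells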
#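 Test system: LL 47 human lung fibroblasts; Quantity: 1,150 cells/well; Buffer or medium: IMEM plus 15% FBS; Dosing: tenfold compound dosing solution, DMSO at 0.1%; Timing: overnight cell rest, 72 h compound treatment at 37 °C; Detection: ATP-based CellTiter-Glo luminescent readout; Read-out basis: viability percentage against median untreated-cell control; Controls: cell-only wells, no compound.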
# F-actin modifier: modifiers of F-actin cytoskeleton organization, primary screen, imaging, HUVEC, phalloidin staining, high-content imaging | AID 836, 2007 | hit rate 0.18% among 91,000 | inhibition, % at 2 µM | HUVEC TNFa F-actin phalloidin imaging;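 active means inhibition above the batch mean plus 3 SD and confirmed as a hit by visual image inspection, cut at about 30% in these data, passing the limit was not always enough; inconclusive means above the inhibition threshold but rejected on visual inspection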
# Jurkat viability: cytotoxicity toward Jurkat T cells, primary screen, cytotoxicity control, cell-based, Jurkat E6.1, 60K MLSMR library | Jurkat E6.1 viability, ATP luminescence, 48 h | hit rate 1.2% among 56,000 | inhibition, % at 4 µM;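 active means inhibition above the mean inhibition of all tested compounds plus 3 SD, cut at about 28% in these data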
# H69AR growth 86K: proliferation blockers of H69AR lung cancer cells, primary screen, cell-based, human, 86K library. H69AR lung tumor viability, ATP luminescence, 72 h; active compounds read low. viability, % at 10 µM. hit rate 6% among 85,000;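 active means viability at or below 40%; inactive means viability above 40%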;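 further: multidrug resistant small cell line overexpressing MRP-1 efflux transporter; 100% = mean luminescence of untreated control wells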
# An asterisk follows results filed as active; ? = inconclusive; . = not tested or not shown. Compounds with a hit are over-represented: about 6% of the library has one in this group of screens.
SMILES,HUVEC inhibit,PTK2B oligo ant,Fibroblast inh,F-actin modifier,Jurkat viability,H69AR growth 86K
CCCCn1c(=O)c(C(=O)NCc2ccncc2)c(O)c2ccccc21,123.5,-0.53,100.0,10.7,3.2,74.6
COc1ccc(C2SCC(=O)Nc3c2c(C)nn3C2CCOC(C)(C)C2)cc1OC (stereo not given),99.0,0.03,100.3,-17.4,.,93.5
CCC(CC)C1C(C#N)=C(N)Oc2c1c(=O)oc1ccccc21 (stereo not given),87.3,-1.35,88.1,-5.8,.,36.7*
O=C1C2(c3ccccc3)CN3CN(C2)CC1(c1ccccc1)C3,94.6,0.5,92.8,1.4,.,86.4
CCCNC(=O)c1c(N)n(Cc2ccco2)c2nc3ccccc3nc12,65.0,.,92.3,-3.5,.,25.9*
O=c1c2ccccc2nc(-c2ccccc2)n1-c1cccnc1,.,0.2,.,-0.1,.,.
Nc1c(C(=O)NCc2ccco2)c2nc3ccccc3nc2n1CCN1CCCCC1,18.9*,-0.56,59.8,5.3,.,1.2*
CC(C)CNC(=O)c1c(N)n(Cc2ccco2)c2nc3ccccc3nc12,65.7,0.66,75.6,0.9,.,33.9*
CCOc1ccccc1-n1c(O)c(C=NCc2ccc3c(c2)OCO3)c(=O)[nH]c1=O,97.2,-0.03,95.8,9.5,-0.2,101.2
N#CC1=C(N)Oc2c(c(=O)oc3ccccc23)C1c1cccnc1 (stereo not given),90.1,-0.94,96.7,.,.,92.2
CCSc1nnc(C(N)Cc2ccccc2)o1 (stereo not given),107.3,-0.2,115.4,-11.0,.,101.2
CCOC(=O)c1c(-c2ccc(OC)cc2)oc2ccc(OC(=O)N(C)C)cc12,71.8,-1.46,103.1,-18.6,-3.9,32.6*
Cc1nn(Cc2ccccc2)c(C)c1C(=O)OCC(=O)Nc1ccccc1SCC#N,95.1,-2,87.0,-11.6,6.6,73.1
Cc1nn(-c2ccccc2)c(Cl)c1C1C(C#N)=C(N)Oc2c1c(=O)oc1ccccc21 (stereo not given),89.1,-3.2*,88.5,.,-3.2,85.9
O=C(Nc1ccncc1)c1c(O)c2ccccc2n(Cc2ccccc2)c1=O,99.0,.,92.3,.,.,17.3*
CSc1ncc(/C=C2/C(=O)NC(=O)N(C3CCCCC3)C2=O)cn1,.,-0.23,.,-18.4,.,.
O=c1[nH]c(=O)n(Cc2ccc(F)cc2)c(O)c1C=NCCCN1CCOCC1,.,0.44,.,-2.6,-5.2,.
Cc1cccc(N2C(=O)NC(=O)/C(=C\c3cccn3-c3ccc(Cl)cc3)C2=O)c1,.,-3.44*,.,-18.1,.,.
CCCCCCn1c(=O)c(C(=O)Nc2ccncc2)c(O)c2ccccc21,63.4,.,55.2,.,-3.9,11.5*
Cc1cc(OCC(=O)Nc2c(C)n(C)n(-c3ccccc3)c2=O)c2c3c(c(=O)oc2c1)CCC3,99.7,.,107.7,.,-1.0,87.3
N#Cc1ccccc1Cn1cc(C(=O)c2ccccc2F)c2ccccc21,.,-2.09,.,.,.,.
CCCCNC(=O)c1c(N)n(CCCOC)c2nc3ccccc3nc12,.,-1.68,.,.,.,.
CC1CCC/C=C/C2CC(O)CC2C(O)/C=C/C(=O)O1 (stereo not given),8.3*,0.56,11.4*,13.3,.,2.9*
CCCCn1c(=O)c(C(=O)Nc2ccccc2S(N)(=O)=O)c(O)c2ccccc21,74.4,-1.15,103.5,.,-4.1,23.1*
O=c1[nH]c(=O)n(CCc2ccccc2)c(O)c1C=NCc1ccc2c(c1)OCO2,71.5,-0.51,80.0,-4.8,.,34.9*
CCC1(c2ccccc2)C(=O)N(COC)C(=O)N(COC)C1=O,102.9,.,111.6,4.9,-0.4,87.5
COC(=O)C1CN(C#N)N(c2ccc(Cl)cc2)C12c1ccccc1-c1ccccc12 (stereo not given),2.4*,-2.9,2.1*,?,.,2.3*
O=C1NC(=O)C2(Cc3ccccc3N3CCOCC32)C(=O)N1c1ccccc1 (stereo not given),72.4,0.7,94.0,2.3,.,19.2*
COCCOC(=O)c1c(N)n(Cc2ccco2)c2nc3ccccc3nc12,93.0,-0.49,100.0,.,.,49.8
O=C(Nc1cccnc1)c1c(O)c2c(n(Cc3ccccc3)c1=O)CCCC2,94.3,1.72,103.0,3.2,6.4,86.3
